Molecular target: interphotoreceptor retinoid-binding protein (IRBP) (Bos taurus, UniProt P12661)
Test: Surface plasmon resonance
Set-up: species or system bovine
Conditions: for Stoichiometry (No. of sites): SPR, 25°C, n=3, ligand:IRBP binding stoichiometry; for kon: pH 7.4, read-out: ka, association rate constant; for koff: pH 7.4, read-out: kd, dissociation rate constant
In short: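 IRBP purified by chromatography from dark-adapted bovine retinas and amine-coupled at 10 µg/mL in 10 mM sodium acetate pH 4.5 to 10–12 kRU, with an unmodified reference channel. Running buffer 10 mM PBS pH 7.4, 0.01% Tween-20, 3% DMSO; for fatty acids, HEPES pH 7.4, 0.01% Tween-20, 3% ethanol. Seven two-fold FastStep injections, typically 0.01–15 µM, in triplicate at 25°C. Data double-referenced and globally fitted.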

interphotoreceptor retinoid-binding protein (IRBP), sequence (P12661 23-1286): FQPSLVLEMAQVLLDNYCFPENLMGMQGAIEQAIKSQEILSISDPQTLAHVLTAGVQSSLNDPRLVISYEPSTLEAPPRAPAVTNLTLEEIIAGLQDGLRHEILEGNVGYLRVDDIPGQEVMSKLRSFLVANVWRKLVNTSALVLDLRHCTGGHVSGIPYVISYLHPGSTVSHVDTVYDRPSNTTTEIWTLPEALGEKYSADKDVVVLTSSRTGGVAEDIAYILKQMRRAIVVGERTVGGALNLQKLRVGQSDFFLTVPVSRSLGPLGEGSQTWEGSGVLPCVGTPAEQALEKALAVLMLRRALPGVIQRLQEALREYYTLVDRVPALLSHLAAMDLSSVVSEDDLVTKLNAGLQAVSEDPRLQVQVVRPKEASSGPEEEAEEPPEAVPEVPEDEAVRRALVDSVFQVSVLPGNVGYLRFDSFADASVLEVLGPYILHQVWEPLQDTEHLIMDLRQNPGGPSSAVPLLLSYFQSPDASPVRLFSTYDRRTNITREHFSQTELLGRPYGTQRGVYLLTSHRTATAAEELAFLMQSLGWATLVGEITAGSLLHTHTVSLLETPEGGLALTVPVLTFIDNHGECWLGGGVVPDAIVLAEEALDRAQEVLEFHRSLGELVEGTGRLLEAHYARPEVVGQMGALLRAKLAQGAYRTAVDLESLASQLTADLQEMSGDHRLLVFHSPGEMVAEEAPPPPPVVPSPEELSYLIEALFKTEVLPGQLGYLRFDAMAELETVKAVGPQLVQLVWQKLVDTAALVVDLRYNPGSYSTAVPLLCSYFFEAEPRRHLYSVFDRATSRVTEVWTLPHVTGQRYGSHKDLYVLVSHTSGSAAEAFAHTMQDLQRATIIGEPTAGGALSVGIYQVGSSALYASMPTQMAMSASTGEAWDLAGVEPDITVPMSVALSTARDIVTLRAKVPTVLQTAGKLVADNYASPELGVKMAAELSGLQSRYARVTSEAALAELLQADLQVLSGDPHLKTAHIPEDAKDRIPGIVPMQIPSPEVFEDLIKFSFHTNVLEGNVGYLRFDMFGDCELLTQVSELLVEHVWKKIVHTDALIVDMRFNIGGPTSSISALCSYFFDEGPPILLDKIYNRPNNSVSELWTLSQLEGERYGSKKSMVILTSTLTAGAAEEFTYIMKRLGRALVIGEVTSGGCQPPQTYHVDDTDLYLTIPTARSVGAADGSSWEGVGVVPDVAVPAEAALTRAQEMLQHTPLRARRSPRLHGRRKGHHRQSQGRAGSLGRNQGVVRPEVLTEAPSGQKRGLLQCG

## CCCCCCCCCCCCCCCC(=O)O [Palmitic acid]
  Kd: 11.1 ± 0.7 µM
  Stoichiometry (No. of sites): 3.7
  kon: 360000 ± 2e+09 M⁻¹ s⁻¹
  koff: 0.4 ± 0.1 s⁻¹

## CCCCC/C=C\C/C=C\C/C=C\C/C=C\CCCC(=O)O [Arachidonic acid]
  Kd: 10 ± 0.1 µM
  Stoichiometry (No. of sites): 3.8
  kon: 24000 ± 3e+07 M⁻¹ s⁻¹
  koff: 0.24 ± 0.3 s⁻¹

## CC1=C(/C=C/C(C)=C/C=C/C(C)=C/C=O)C(C)(C)CCC1 [all-trans-retinal]
  Stoichiometry (No. of sites): 3.2

## CC1=C(/C=C/C(C)=C/C=C/C(C)=C/C=C/C=C(C)/C=C/C=C(C)/C=C/C2=C(C)C[C@@H](O)CC2(C)C)C(C)(C)C[C@H](O)C1 [Zeaxanthin]
  Kd: 1.64 ± 0.5 µM
  Stoichiometry (No. of sites): 3.3
  kon: 33000 ± 1e+07 M⁻¹ s⁻¹
  koff: 0.05 ± 0.5 s⁻¹

## CC1=C(/C=C/C(C)=C/C=C/C(C)=C/C(=O)O)C(C)(C)CCC1 [all -trans -retinoic acid]
  Kd: 3.5 ± 0.1 µM
  Stoichiometry (No. of sites): 3.4
  kon: 40000 ± 1e+07 M⁻¹ s⁻¹
  koff: 0.14 ± 0.2 s⁻¹

## CC1=C[C@H](O)CC(C)(C)[C@H]1/C=C/C(C)=C/C=C/C(C)=C/C=C/C=C(C)/C=C/C=C(C)/C=C/C1=C(C)C[C@@H](O)CC1(C)C [Lutein]
  Kd: 1.06 ± 0.2 µM
  Stoichiometry (No. of sites): 3.4
  kon: 49000 ± 9e+07 M⁻¹ s⁻¹
  koff: 0.05 ± 0.4 s⁻¹

## CCCCCCCCCCCCCCCCCC(=O)O [Stearic acid]
  Kd: 7.03 ± 0.1 µM
  Stoichiometry (No. of sites): 3.7
  kon: 32000 ± 4e+07 M⁻¹ s⁻¹
  koff: 0.23 ± 0.6 s⁻¹

## CCCCCCCC/C=C\CCCCCCCC(=O)O [Oleic acid]
  Kd: 7.3 ± 0.7 µM
  Stoichiometry (No. of sites): 3.6
  kon: 150000 ± 2e+09 M⁻¹ s⁻¹
  koff: 1.1 ± 0.3 s⁻¹

## CC1=C(/C=C/C(C)=C/C=C/C(C)=C/C=C/C=C(C)/C=C/C=C(C)/C=C/C2=C(C)CCCC2(C)C)C(C)(C)CCC1 [β-carotene]
  Kd: 0.92 ± 0.1 µM
  Stoichiometry (No. of sites): 3.1
  kon: 122000 ± 2e+09 M⁻¹ s⁻¹
  koff: 0.11 ± 0.8 s⁻¹

## CCCCCCCCCCCCCCCCCCCC(=O)O [Arachidic acid]
  Kd: 10.2 ± 0.7 µM
  Stoichiometry (No. of sites): 3.7
  kon: 280000 ± 1e+09 M⁻¹ s⁻¹
  koff: 2.8 ± 0.1 s⁻¹

## CC1=C(/C=C/C(C)=C/C=C/C(C)=C/CO)C(C)(C)CCC1 [all-trans-retinol]
  Stoichiometry (No. of sites): 3.5

## CC/C=C\C/C=C\C/C=C\C/C=C\C/C=C\C/C=C\CCC(=O)O [Docosahexaenoic acid (DHA), Docosahexaenoic acid]
  Kd: 10 ± 0.1 µM
  Stoichiometry (No. of sites): 3.4
  kon: 20000 ± 2e+07 M⁻¹ s⁻¹
  koff: 0.2 ± 0.2 s⁻¹

## CC1=C(/C=C/C(C)=C/C=C/C(C)=C/C=C/C=C(C)/C=C/C=C(C)/C=C/C2=C(C)C(=O)[C@@H](O)CC2(C)C)C(C)(C)C[C@H](O)C1=O [Astaxanthin]
  Kd: 1.64 ± 0.06 µM
  Stoichiometry (No. of sites): 3.4
  kon: 26800 ± 9e+07 M⁻¹ s⁻¹
  koff: 0.04 ± 0.5 s⁻¹

## CCCCC/C=C\C/C=C\CCCCCCCC(=O)O [Linoleic acid]
  Kd: 11 ± 0.2 µM
  Stoichiometry (No. of sites): 3.7
  kon: 23000 ± 4e+07 M⁻¹ s⁻¹
  koff: 0.26 ± 0.4 s⁻¹

## CC1=C(/C=C/C(C)=C/C=C/C(C)=C/C=O)C(C)(C)CCC1 [11-cis-retinal]
  Stoichiometry (No. of sites): 3.1

## CC/C=C\C/C=C\C/C=C\C/C=C\C/C=C\CCCC(=O)O [Eicosapentaenoic acid (EPA), Eicosapentaenoic acid]
  Kd: 9.4 ± 0.7 µM
  Stoichiometry (No. of sites): 3.4
  kon: 30000 ± 2e+07 M⁻¹ s⁻¹
  koff: 0.28 ± 0.4 s⁻¹

## meso-zeaxanthin
  Stoichiometry (No. of sites): 3.2

From publication PMC3818380 (Archives of biochemistry and biophysics, 2013)
